The record followed here is ChEMBL document CHEMBL1123663, “Double-headed haptens with pyrocatechol (poison ivy like) and methylene lactone functional groups: a search for skin-tolerance inducers” (1987).

Common to all, as to format: functional
For assay [1], the species on record is Cavia porcellus. As to the kind of experiment: Open epicutaneous test for sensitization in presence of bihapten 1 as sensitizer on guinea pigs as number of positive animals responded. A digest of the protocol: (§1)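 Female Himalayan spotted guinea pigs (300–500 g) sensitized with three intradermal nuchal injections (0.1 mL) on alternate days of the hapten (2.5% w/v) emulsified 1:1 in Freund's complete adjuvant/saline. Elicitation by open epicutaneous test with the hapten at 2% w/v in 4:1 acetone/olive oil. Eight animals per group, with FCA-treated controls. Average skin reaction is the sum of test scores divided by the number of animals tested.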

The species named for assay [2] is Cavia porcellus. In words: Open epicutaneous test for sensitization in presence of bihapten 1 as sensitizer on guinea pigs with skin intensity test scale (erythema plus swelling going well beyond the); Value indicates number of animals. An outline of the steps: as §1
The species entered for assay [3] is Cavia porcellus. In words: Open epicutaneous test for sensitization in presence of lactone 8 as sensitizer on guinea pigs with skin intensity test scale (slight erythema not covering the whole test area); Value indicates number of animals. A digest of the protocol: as §1
For assay [4], the species on record is Cavia porcellus. In words: Open epicutaneous test for sensitization in presence of bihapten 1 as sensitizer on guinea pigs with skin intensity test scale (erythema plus swelling of the test area); Value indicates number of animals. An outline of the steps: as §1
The species entered for assay [5] is Cavia porcellus. In words: Open epicutaneous test for sensitization in presence of lactone 8 as sensitizer on guinea pigs with skin intensity test scale (no reaction); Value indicates number of animals. A digest of the protocol:
as §1

The species named for assay [6] is Cavia porcellus. As to the kind of experiment: Open epicutaneous test for sensitization in presence of lactone 8 (pretreated with bihapten 1) as sensitizer on guinea pigs as number of positive animals responded. A digest of the protocol:
as §1

For assay [7], the species on record is Cavia porcellus. In words: Open epicutaneous test for sensitization as average skin reaction in presence of lactone 8 as sensitizer on guinea pigs; Value indicates number of animals. A digest of the protocol:
as §1

The species entered for assay [8] is Cavia porcellus. As to the kind of experiment: Open epicutaneous test for sensitization in presence of lactone 8 (pretreated with bihapten 1)as sensitizer on guinea pigs with skin intensity test scale (erythema plus swelling of the test area). An outline of the steps:
as §1

For assay [9], the species on record is Cavia porcellus. As to the kind of experiment: Open epicutaneous test for sensitization in presence of bihapten 1 as sensitizer on guinea pigs with skin intensity test scale (definite erythema covering the whole test area); Value indicates number of animals. An outline of the steps: as §1
Assay [10] is filed under the species Cavia porcellus. As to the kind of experiment: Open cutaneous test for sensitization in presence of lactone 8 (pretreated with bihapten 1)as sensitizer on guinea pigs with skin intensity test scale (slight erythema not covering the whole test area); Value indicates number of animals. An outline of the steps:
as §1

The species entered for assay [11] is Cavia porcellus. In words: Open epicutaneous test for sensitization in presence of lactone 8 (pretreated with bihapten 1)as sensitizer on guinea pigs with skin intensity test scale (no reaction); Value indicates number of animals. A digest of the protocol: as §1
For assay [12], the species on record is Cavia porcellus. In words: Open epicutaneous test for sensitization in presence of bihapten 1 as sensitizer on guinea pigs with skin intensity test scale (slight erythema not covering the whole test area); Value indicates number of animals. A digest of the protocol: as §1
For assay [13], the species on record is Cavia porcellus. In words: Open epicutaneous test for sensitization in presence of lactone 8 as sensitizer on guinea pigs with skin intensity test scale (erythema plus swelling going well beyond); Value indicates number of animals. A digest of the protocol: as §1
The species named for assay [14] is Cavia porcellus. In words: Open epicutaneous test for sensitization in presence of lactone 8 as sensitizer on guinea pigs as number of positive animals responded. An outline of the steps: as §1
Assay [15] is filed under the species Cavia porcellus. In words: Open epicutaneous test for sensitization in presence of lactone 8 (pretreated with bihapten 1)as sensitizer on guinea pigs with skin intensity test scale (definite erythema covering the whole test area); Value indicates number of animals. A digest of the protocol: as §1
The species entered for assay [16] is Cavia porcellus. As to the kind of experiment: Open epicutaneous test for sensitization in presence of lactone 8 (pretreated with bihapten 1)as sensitizer on guinea pigs with skin intensity test scale (erythema plus swelling going well beyond); Value indicates number of animals. An outline of the steps:
as §1

The species entered for assay [17] is Cavia porcellus. In words: Open epicutaneous test for sensitization in presence of bihapten 1 as sensitizer on guinea pigs with skin intensity test scale (no reaction); Value indicates number of animals. An outline of the steps: as §1
Assay [18] is filed under the species Cavia porcellus. As to the kind of experiment: Open epicutaneous test for sensitization as average skin reaction in presence of lactone 8 (pretreated with bihapten 1) as sensitizer on guinea pigs; Value indicates number of animals. An outline of the steps:
as §1

For assay [19], the species on record is Cavia porcellus. In words: Open epicutaneous test for sensitization in presence of lactone 8 as sensitizer on guinea pigs with skin intensity test scale (definite erythema covering the whole test area); Value indicates number of animals. A digest of the protocol: as §1
Assay [20] is filed under the species Cavia porcellus. In words: Open epicutaneous test for sensitization in presence of lactone 8 as sensitizer on guinea pigs with skin intensity test scale (erythema plus swelling of the test area); Value indicates number of animals. A digest of the protocol: as §1
The species named for assay [21] is Cavia porcellus. As to the kind of experiment: Open epicutaneous test for sensitization as average skin reaction in presence of bihapten 1 as sensitizer on guinea pigs; Value indicates number of animals. An outline of the steps: as §1
The species named for assay [22] is Cavia porcellus. In words: Open epicutaneous test for sensitization in presence of lactone 8 (pretreated with bihapten 1) as sensitizer on guinea pigs with skin intensity test scale (erythema plus swelling going well beyond); Value indicates number of animals. An outline of the steps: as §1
Assay [23] is filed under the species Cavia porcellus. In words: Open epicutaneous test for sensitization in presence of lactone 8 (pretreated with bihapten 1) as sensitizer on guinea pigs with skin intensity test scale (definite erythema covering the whole test area); Value indicates number of animals. A digest of the protocol:
as §1

For assay [24], the species on record is Cavia porcellus. In words: Open epicutaneous test for sensitization in presence of lactone 8 (pretreated with bihapten 1) as sensitizer on guinea pigs with skin intensity test scale (no reaction); Value indicates number of animals. A digest of the protocol: as §1
The species entered for assay [25] is Cavia porcellus. As to the kind of experiment: Open cutaneous test for sensitization in presence of lactone 8 as sensitizer on guinea pigs with skin intensity test scale (erythema plus swelling going well beyond); Value indicates number of animals. A digest of the protocol: as §1
For assay [26], the species on record is Cavia porcellus. In words: Open epicutaneous test for sensitization in presence of bihapten 1 as sensitizer on guinea pigs with skin intensity test scale (erythema plus swelling going well beyond); Value indicates number of animals. An outline of the steps: as §1
Assay [27] is filed under the species Cavia porcellus. As to the kind of experiment: Open cutaneous test for sensitization in presence of lactone 8 as sensitizer on guinea pigs with skin intensity test scale (no reaction); Value indicates number of animals. A digest of the protocol:
as §1

The species entered for assay [28] is Cavia porcellus. In words: Open epicutaneous test for sensitization in presence of lactone 8 (pretreated with bihapten 1) as sensitizer on guinea pigs with skin intensity test scale (erythema plus swelling of the test area); Value indicates number of animals. An outline of the steps: as §1
For assay [29], the species on record is Cavia porcellus. In words: Open epicutaneous test for sensitization in presence of lactone 8 (pretreated with bihapten 1) as sensitizer on guinea pigs with skin intensity test scale (slight erythema not covering the whole test area); Value indicates number of animals. An outline of the steps:
as §1

For assay [30], the species on record is Cavia porcellus. As to the kind of experiment: Open cutaneous test for sensitization in presence of lactone 8 as sensitizer on guinea pigs with skin intensity test scale (erythema plus swelling of the test area); Value indicates number of animals. A digest of the protocol:
as §1

The species entered for assay [31] is Cavia porcellus. As to the kind of experiment: Open cutaneous test for sensitization in presence of lactone 8 as sensitizer on guinea pigs with skin intensity test scale (slight erythema not covering the whole test area); Value indicates number of animals. A digest of the protocol:
as §1

The species named for assay [32] is Cavia porcellus. As to the kind of experiment: Open cutaneous test for sensitization in presence of lactone 8 as sensitizer on guinea pigs with skin intensity test scale (definite erythema covering the whole test area); Value indicates number of animals. A digest of the protocol:
as §1

Take `C=C1CC(CCCCCCCCCc2cccc(O)c2O)OC1=O` (configuration not stated): the “No. of positive animals” value in the assay filed under Cavia porcellus [1], in the assay listed under Cavia porcellus [6] and in the assay listed under Cavia porcellus [14] was 8 in each case. For the same molecule, the Skin reaction was 0 in the assay listed under Cavia porcellus [2]; 0 in the assay listed under Cavia porcellus [3]; 0 in the assay listed under Cavia porcellus [4]; 0 in the assay filed under Cavia porcellus [5]; 0 in the assay listed under Cavia porcellus [8]; 8 in the assay filed under Cavia porcellus [9]. In addition, the Skin reaction amounted to 0 in the assay filed under Cavia porcellus [10]; 0 in the assay filed under Cavia porcellus [11]; 0 in the assay filed under Cavia porcellus [12]; 0 in the assay filed under Cavia porcellus [13]; 8 in the assay filed under Cavia porcellus [15]; 0 in the assay filed under Cavia porcellus [16]. Moreover, the Skin reaction in the assay filed under Cavia porcellus [17] was determined as 0; in the assay listed under Cavia porcellus [19], 3; in the assay filed under Cavia porcellus [20], 5. Besides, the results for the “Average for skin reaction” value in the assay listed under Cavia porcellus [7], in the assay listed under Cavia porcellus [18] and in the assay filed under Cavia porcellus [21] were 1.6, 1 and 1, respectively.

As to `C=C1CC(CCCCCCCCCc2cccc(OC)c2OC)OC1=O` (configuration not stated), the figures for the “No. of positive animals” value in the assay filed under Cavia porcellus [1], in the assay listed under Cavia porcellus [6] and in the assay listed under Cavia porcellus [14] were 0, 8 and 8, respectively. Also, the Skin reaction in the assay listed under Cavia porcellus [22] is reported as 0; in the assay filed under Cavia porcellus [4] it was 0; in the assay filed under Cavia porcellus [9] it was 0; in the assay filed under Cavia porcellus [23], 2; in the assay listed under Cavia porcellus [24], 0; in the assay filed under Cavia porcellus [25] it was 8. Moreover, the Skin reaction worked out at 0 in the assay filed under Cavia porcellus [12]; 0 in the assay listed under Cavia porcellus [26]; 0 in the assay filed under Cavia porcellus [17]; 0 in the assay filed under Cavia porcellus [27]; 0 in the assay listed under Cavia porcellus [28]; 6 in the assay filed under Cavia porcellus [29]. For the same molecule, the Skin reaction in the assay listed under Cavia porcellus [30], in the assay filed under Cavia porcellus [31] and in the assay listed under Cavia porcellus [32] was 0 each time. In addition, the “Average for skin reaction” value turned out to be 3 in the assay listed under Cavia porcellus [7], 0.6 in the assay filed under Cavia porcellus [18] and 0 in the assay listed under Cavia porcellus [21].
